# V1aR counter: activates human V1a receptor in oxytocin agonist counter-screen. P37288. CHO-V1R cells, Fluo-8 calcium fluorescence, agonist mode; 0% DMSO, 100% 3 nM vasopressin. activation, % at 3 µM. 0.25% of 320,000 active. AID 2797;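 active means activation above the mean activation of all tested compounds plus 3 SD, per screening run, cut at about 20% in these data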;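 further: signal is peak over basal fluorescence ratio across a 100 second FLIPR read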
# TRPN1 ag: agonists of zebrafish TRPN1 channel; HEK293 zebrafish TRPN1-YFP, Fluo-8 calcium fluorescence; 100% = response to 87 µM carbachol; activation, % at 3 µM; 0.18% of 220,000 active; AID 1424;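 active means activation above its plate's cutoff, the mean activation of test wells on that plate plus 3 SD, cut at about 19% in these data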;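 further: 0% = DMSO alone and 100% = 87 µM carbachol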
#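 Material: zebrafish TRPN1-YFP in HEK293 cells; Doses: single test compound dose, 3 µM nominal, 0.3% DMSO; Timing: dye loading 1 h at 37 °C, then 30 min room temperature; Technique: intracellular calcium fluorescence with Fluo-8; Benchmarks: high carbachol 87 µM, low DMSO alone.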
# OXTR agonist: agonists of human oxytocin receptor | P30559 | CHO-OTR cells, Fluo-8 calcium fluorescence; normalized: DMSO 0%, oxytocin 100% | activation, % at 3 µM | 0.32% of 320,000 active;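 active means activation above the mean of all tested compounds plus 3 SD, cutoff set per screening run, cut at about 20% in these data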;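 further: peak over basal fluorescence ratio from a 100 s FLIPR kinetic read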
# Target sequence (P30559 whole entry, looked up): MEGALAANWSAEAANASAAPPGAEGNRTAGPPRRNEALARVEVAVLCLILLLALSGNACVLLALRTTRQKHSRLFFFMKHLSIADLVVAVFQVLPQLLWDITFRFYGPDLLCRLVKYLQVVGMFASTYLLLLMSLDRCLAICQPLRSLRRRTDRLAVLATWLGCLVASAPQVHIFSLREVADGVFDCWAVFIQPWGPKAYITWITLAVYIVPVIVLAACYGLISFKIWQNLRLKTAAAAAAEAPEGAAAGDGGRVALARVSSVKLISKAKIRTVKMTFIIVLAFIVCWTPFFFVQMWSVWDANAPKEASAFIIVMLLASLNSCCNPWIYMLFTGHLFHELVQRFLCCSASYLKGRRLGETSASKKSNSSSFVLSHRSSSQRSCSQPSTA
# TRPML3 agonist: human mucolipin-3 channel agonism; Q8TDD5; activation, % at 3 µM; 0.29% of 220,000 active; HEK293 TRPML3-YFP, Fluo-8 calcium fluorescence; 100% = the carbachol control signal;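 active means activation above its plate's cutoff, the mean activation of the plate's test wells plus 3 SD, cut at about 12% in these data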;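 further: 0% = DMSO only wells and 100% = carbachol wells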
#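 system = HEK293 cells stably carrying human TRPML3-YFP | doses = one concentration, 3 µM nominal, 0.3% DMSO | timing = dye loading 1 h 37 °C then 30 min ambient, 125 s read | detection = Fluo-8 calcium dye fluorescence, ex 470-495, em 515-575 nm | benchmarks = high control carbachol 87 µM, low control DMSO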
# OXTR potentiator: potentiators of human oxytocin receptor | P30559 | CHO-OTR cells, Fluo-8 calcium fluorescence, potentiator mode; 0% = oxytocin EC15, 100% = EC100 | activation, % at 3 µM | 0.061% of 320,000 active | AID 2445;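 active means activation above that plate's cutoff, the mean activation of tested compounds plus 3 SD, cut at about 6.6% in these data, passing the limit was not always enough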;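 further: 100% uses oxytocin at 75 nM as the full agonist control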
#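 System: human OTR in CHO cells / Also added: sub-maximal oxytocin, roughly EC15 / Control set: EC15 oxytocin low, 75 nM oxytocin high / Schedule: 6 min compound pre-incubation at room temperature, 100 s kinetic read / Compound: single-point 3.0 µM / Replication: singlicate / Technique: Fluo-8 calcium dye fluorescence / Read-out basis: % activation of max/min ratio relative to oxytocin controls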
# Active calls of the source: *; . = not tested or not shown. Most compounds without a hit are left out; they make up all but 0.55% or so of the library.
SMILES,V1aR counter,TRPN1 ag,OXTR agonist,TRPML3 agonist,OXTR potentiator
COc1ccc(C(=O)Nc2cc(C)nn2-c2cccc(F)c2)cc1OC,0.0,.,0.1,.,-2.3
CCOC(=O)c1ccc(NC(=S)N2CCSC2c2ccc(Cl)cc2)cc1 (stereo not given),39.0*,5.2,37.5*,3.1,-11.8
O=C(O)c1cccc(S(=O)(=O)N2CCC(n3nnc4cc(C(F)(F)F)ccc43)CC2)c1,1.1,.,0.7,.,-0.3
Cc1cccc(-n2c(SCc3ccc([N+](=O)[O-])cc3)nnc2-c2c[nH]c3ccccc23)c1,-0.1,-0.3,-0.2,0.8,-3.4
Cc1noc(C)c1COC(=O)c1ccc(F)c(S(=O)(=O)N2CCCCC2)c1,1.8,4.3,-0.2,3.4,-11.8
CC(=O)N1C(=O)C(=C2C=C(C)OC(C)=C2)c2ccccc21,-1.7,26.1*,-1.6,-0.3,1.6
O=C1/C(=C\c2cc([N+](=O)[O-])ccc2O)SC(=S)N1Cc1ccc(Cl)cc1,66.9*,.,96.2*,.,-25.2
O=C(CCc1nc(-c2ccccc2)no1)NCc1ccccc1CN1CCOCC1,1.4,.,1.4,.,-3.2
O=C(COC(=O)/C=C/c1cccc(Br)c1)NC1CCCC1,2.4,.,0.8,.,-2.3
CN(C)c1ccc(/C=C(/C#N)C(=O)NCc2ccccc2)o1,22.5*,19.9*,20.1*,20.4*,-11.0
CCOc1ccc(NS(=O)(=O)c2ccc(C(=O)NCC3(N4CCCCC4)CCCCC3)cc2)cc1,24.8*,.,35.5*,.,-11.0
CCOc1ccc(NS(=O)(=O)c2cc(C(=O)N(CC)CC(=O)NCc3cccs3)ccc2C)cc1,-0.7,.,-1.8,.,-13.6
CC(C)N(Cc1nc(-c2ccccc2)no1)S(=O)(=O)c1ccccc1,0.8,-1.1,-2.1,25.2*,-3.7
CCCCC(=O)OCc1c(-c2cccc(OC)c2)ncc2ccccc12,0.1,.,-1.4,.,-3.3
Cc1ccc(C2=NN(S(=O)(=O)c3ccccc3)C(c3ccco3)C2)cc1 (stereo not given),0.7,.,-0.5,.,1.5
COc1ccc(S(=O)(=O)Nc2ccc(N3CCOCC3)cc2)cc1,2.7,.,1.7,.,-12.0
CC(C)CSC1=NSC2=NC(=O)/C(=C\c3ccccc3)C(=N)N12,-0.6,-0.6,0.0,-0.9,-3.3
COC(=O)c1ccc(COC(=O)CNC(=O)c2ccc(C)s2)cc1,1.1,.,-0.9,.,-1.2
COc1ccc(N/N=C(\C#N)C(=N)N2CCCCC2)cc1,-0.6,0.0,0.7,-0.2,-7.8
CCC(C)(C(=O)NC1CCCC1)N(Cc1cccs1)C(=O)Cc1cccs1 (stereo not given),-0.3,-0.9,-1.6,0.7,-12.1
CCCCCCn1c(=O)[nH]c2nc3cc(N)c(C)cc3nc2c1=O,.,42.3*,.,14.6*,.
C=CCOc1ccc(CNc2ccc3[nH]c(=O)[nH]c3c2)cc1,4.3,0.2,3.6,0.4,-22.3
CCOC(=O)N1CCC(NC(=O)C2CCN(S(=O)(=O)c3cccc4cccnc34)CC2)CC1,-0.3,1.1,-0.3,0.3,-8.0
CCN1/C(=C/C=C/c2oc3ccc(-c4ccccc4)cc3[n+]2CC)Oc2ccc(-c3ccccc3)cc21,761.3*,777.4*,662.0*,326.0*,-9.7
COc1ccccc1C1=NNC(=Nc2cccc(S(=O)(=O)N(C)C)c2)SC1,-0.1,-0.2,0.5,0.3,-5.4
SMILES,V1aR counter,TRPN1 ag,OXTR agonist,TRPML3 agonist,OXTR potentiator
COc1ccc(NS(=O)(=O)c2ccc(C(=O)N3CCCCCC3)cc2)cc1,24.1*,.,26.9*,.,-12.4
O=C(/C=C/c1cccs1)NC(=S)NNC(=O)c1ccccc1O,14.2,20.9*,17.8,14.5*,-12.2
COc1ccc(C2C=C(c3ccccc3)Nc3nc(CCCO)nn32)cc1 (stereo not given),-0.8,0.4,-0.9,0.1,-15.3
CN1C(=O)c2cccc3c(N(C)C)ccc(c23)C1=O,23.2*,.,22.7*,.,-19.8
CCSc1nnc(CNC(=O)C23CC4CC(CC(C4)C2)C3)n1C1CCCCC1,-0.3,2.4,-2.4,-1.0,5.1
Cc1cccc(/N=C/c2sc3ccccc3c2O)n1,2.9,1.9,0.7,0.5,-18.4
Cc1ccsc1/C=C1\Oc2cc(OCC(=O)c3ccccc3)ccc2C1=O,1.3,0.4,-0.7,-0.1,-2.1
CN(C)c1ccc(/C=C(\C#N)C(=O)c2ccccc2)cc1,53.3*,58.2*,80.0*,38.2*,-24.2
COc1cccc(NC(=O)CCNC(=O)N2CC(=O)Nc3ccccc32)c1,0.7,.,-0.1,.,-8.4
C/C(=N\Nc1ccc(C(=O)O)cc1)c1ccc(Cl)s1,33.5*,.,23.6*,.,-16.0
CCOC(=O)c1c(C)[nH]c(C)c1C(=O)CN1C(=O)NC2(CCCCCC2)C1=O,-0.9,.,-1.7,.,3.0
CCN1CCN(c2c(/C=C3\SC(=S)N(Cc4ccco4)C3=O)c(C)c(C#N)c(=O)n2C)CC1,20.3*,2.4,14.4,3.6,-10.0
CCN(CC)c1ccc(/C=C(\C#N)C(=O)c2ccc(Br)cc2)cc1,69.9*,10.4,133.0*,5.6,-11.1
COc1ccc(C2CC3(CC(C)(C)NC(SC)=N3)Oc3cc(O)cc(C)c32)cc1 (stereo not given),51.0*,0.9,39.3*,1.2,-9.6
COc1ccc(/C(N)=N/OC(=O)CN(C)S(=O)(=O)c2ccc(C)cc2)cc1,.,-0.7,.,84.0*,.
CC(=O)Nc1ccc(NC(=O)CSc2nnc(-c3cccnc3)o2)cc1,0.9,.,0.6,.,-0.7
C=CCN1C(=O)/C(=C/C=C2/N(CC)c3ccc(S(=O)(=O)N(C)C)cc3N2CC)SC1=S,26.3*,11.3,29.6*,4.0,-20.4
N#CNC(=Nc1cccc(F)c1)SCc1cccc(F)c1,10.3,16.1,9.4,13.0*,-10.0
COCCCNc1c2c3c(cccc3[nH]c1=O)C(=O)c1ccccc1-2,532.9*,202.7*,589.9*,105.1*,-10.8
CC(OC(=O)CCCN=C1NS(=O)(=O)c2ccccc21)C(=O)c1ccccc1 (stereo not given),33.6*,.,35.5*,.,-20.1
N=C1/C(=C\c2coc3ccc(O)cc3c2=O)C(=O)N=C2SC=CN12,42.4*,84.2*,47.1*,17.9*,-25.7
CC1C/C(=C/c2cccn2C)C(=O)/C(=C/c2cccn2C)C1 (stereo not given),78.5*,0.9,58.1*,1.1,-22.9
COc1ccc(-[n+]2c(C)cc(/C=C3\Sc4ccccc4N3C)cc2C)cc1,13.4,19.4*,15.0,6.7,-19.7
O=S(=O)(NC1CCCCC1N1CCN(c2ccccc2F)CC1)c1ccc(Cl)cc1 (stereo not given),0.0,.,-1.4,.,-11.3
CC(=O)OCC1O[C@@H](O[C@@H]2C[C@H]3C(C)(C)[C@H](OC(C)=O)CC[C@]3(C)[C@H]3CC[C@]45C[C@]4(CC[C@H]5[C@@H](C)C[C@@H](O)[C@H](O)C(C)(C)O)[C@@]32C)[C@H](O)[C@@H](O)[C@@H]1O (stereo not given in full),87.4*,1.2,68.9*,-0.1,-17.9
O=C(OCC(=O)N1CCCc2ccccc21)c1cc(Br)ccc1O,-1.7,.,-1.4,.,-7.9

# Compound activity (PubChem BioAssay)
